Calls of active or inactive are those of the source. No cut-off for these calls is given here. Where a SMILES comes first, the peptide text is derived from it. [ ]: non-standard residue; d: D form. ξ: configuration not given here. d2Nal = N[C@H](Cc1ccc2ccccc2c1)C(=O)O; ξTic = O=C(O)C1Cc2ccccc2CN1
Legend:
[1] = target: T1, Delta-type opioid receptor (Homo sapiens, UniProt P41143); test: Displacement of [3H]-diprenorphine from human DOR expressed in CHO cell membranes after 80 mins by scintillation counting analysis
T1 sequence (P41143 whole entry): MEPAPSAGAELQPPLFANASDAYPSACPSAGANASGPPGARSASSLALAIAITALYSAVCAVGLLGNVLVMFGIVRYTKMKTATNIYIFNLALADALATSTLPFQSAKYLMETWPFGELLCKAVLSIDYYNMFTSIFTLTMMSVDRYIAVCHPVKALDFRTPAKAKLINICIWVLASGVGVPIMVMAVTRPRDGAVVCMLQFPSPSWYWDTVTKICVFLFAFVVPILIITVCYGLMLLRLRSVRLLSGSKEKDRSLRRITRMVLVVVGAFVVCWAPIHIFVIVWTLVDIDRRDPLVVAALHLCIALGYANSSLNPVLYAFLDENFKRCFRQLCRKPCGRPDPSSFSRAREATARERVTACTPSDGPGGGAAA
Outline: (§1)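 Competition binding on MOR-, DOR- or MDOR-CHO membranes used a fixed 3H-diprenorphine level against competitor concentration curves; 30°C, 80 min, GF/B filtration, scintillation counting. Nonspecific binding defined with 500 nM each DMT-Tic-Ala-OH and CTAP. Ki was derived from IC50 and the 3H-diprenorphine KD in each line; MDOR data fitted with a 2-site model. N = 3-4, mean ± SEM.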

[2] = target: T2, Opioid receptors; mu & delta (Homo sapiens, UniProt P41143+P35372); test: (§2) Antagonist activity at human mu-delta opioid receptor heterodimer expressed in CHO cell membranes assessed as inhibition of CYM51010-induced [35S]-GTPgammaS binding at high site fraction preincubated for 5 mins followed by CYM51010 and [35S]-GTPgammaS addition measured after 80 mins relative to control; assay type: functional
T2 sequence (P35372 whole entry, looked up): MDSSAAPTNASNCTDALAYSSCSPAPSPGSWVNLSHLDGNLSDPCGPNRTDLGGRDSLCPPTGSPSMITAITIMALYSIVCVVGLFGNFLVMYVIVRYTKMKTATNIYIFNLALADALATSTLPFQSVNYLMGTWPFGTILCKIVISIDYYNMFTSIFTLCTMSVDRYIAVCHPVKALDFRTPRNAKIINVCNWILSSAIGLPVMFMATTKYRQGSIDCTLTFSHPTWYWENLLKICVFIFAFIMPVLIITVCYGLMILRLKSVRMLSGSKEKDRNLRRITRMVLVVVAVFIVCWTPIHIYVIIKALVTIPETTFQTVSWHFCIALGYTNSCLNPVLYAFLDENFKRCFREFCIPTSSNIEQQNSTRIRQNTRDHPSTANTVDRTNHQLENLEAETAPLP
T2 sequence (P41143 whole entry, looked up): as the sequence (P41143 whole entry) above
Outline: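 35S-GTPγS coupling in MDOR-CHO membranes: 5 min antagonist pre-incubation, then 1 µM CYM51010 plus 0.1 nM 35S-GTPγS, 30°C for 80 min, filtration and scintillation read. A 3-variable 2-site antagonist fit gave FHIGH, the fraction of the high-potency site. N = 3-4 independent experiments.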

[3] = target: T2, Opioid receptors; mu & delta; test: Displacement of [3H]-diprenorphine from human mu-delta opioid receptor heterodimer expressed in CHO cell membranes at high site fraction after 80 mins by scintillation counting analysis relative to control
[4] = target: T2, Opioid receptors; mu & delta; test: Displacement of [3H]-diprenorphine from human mu-delta opioid receptor expressed in CHO cell membranes after 80 mins by scintillation counting analysis; outline: as §1
[5] = target: T2, Opioid receptors; mu & delta; test: Antagonist activity at human mu-delta opioid receptor heterodimer expressed in CHO cell membranes assessed as inhibition of CYM51010-induced [35S]-GTPgammaS binding at high site fraction preincubated for 5 mins followed by CYM51010 and [35S]-GTPgammaS addition measured after 80 mins; assay type: functional
Outline: (§3)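 Membranes from CHO cells stably expressing human opioid receptor (N-terminal tagged) were preincubated 5 min with antagonist concentration curves, then given 1 µM CYM51010 and 0.1 nM 35S-GTPγS; 30°C, 80 min, GF/B filtration, scintillation counting. Normalized to CYM51010 alone (100%) and vehicle (0%). Fits: 1-site for MOR/DOR (IC50), 2-site for MDOR (IC50HIGH). N = 3-4, duplicate, mean ± SEM.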

Homo sapiens [6] = species on record: Homo sapiens; test: Selectivity ratio of KiH for human mu-delta opioid receptor heterodimer expressed in CHO cell membranes to Ki for human DOR expressed in CHO cell membranes; assay type: cell-based
Homo sapiens [7] = species on record: Homo sapiens; test: Selectivity ratio of IC50H for human mu-delta opioid receptor heterodimer expressed in CHO cell membranes to IC50 for human DOR expressed in CHO cell membranes; assay type: cell-based
[8] = target: T1, Delta-type opioid receptor; test: Antagonist activity at human DOR expressed in CHO cell membranes assessed as inhibition of CYM51010-induced [35S]-GTPgammaS binding preincubated for 5 mins followed by CYM51010 and [35S]-GTPgammaS addition measured after 80 mins; assay type: functional; outline: as §3
Mu-type opioid receptor [9] = target: T3, Mu-type opioid receptor (Homo sapiens, UniProt P35372); test: Displacement of [3H]-diprenorphine from human MOR expressed in CHO cell membranes after 80 mins by scintillation counting analysis; outline: as §1
T3 sequence (P35372 whole entry): as the sequence (P35372 whole entry, looked up) above

Mu-type opioid receptor [10] = target: T3, Mu-type opioid receptor; test: Antagonist activity at human MOR expressed in CHO cell membranes assessed as inhibition of CYM51010-induced [35S]-GTPgammaS binding preincubated for 5 mins followed by CYM51010 and [35S]-GTPgammaS addition measured after 80 mins; assay type: functional; outline: as §3
[11] = target: Kappa-type opioid receptor (Homo sapiens) (UniProt P41145); test: Antagonist activity at human KOR expressed in CHO cell membranes assessed as inhibition of U50488-induced [35S]-GTPgammaS binding preincubated for 5 mins followed by U50488 and [35S]-GTPgammaS addition measured after 80 mins; assay type: functional
Kappa-type opioid receptor (Homo sapiens), sequence (P41145 whole entry): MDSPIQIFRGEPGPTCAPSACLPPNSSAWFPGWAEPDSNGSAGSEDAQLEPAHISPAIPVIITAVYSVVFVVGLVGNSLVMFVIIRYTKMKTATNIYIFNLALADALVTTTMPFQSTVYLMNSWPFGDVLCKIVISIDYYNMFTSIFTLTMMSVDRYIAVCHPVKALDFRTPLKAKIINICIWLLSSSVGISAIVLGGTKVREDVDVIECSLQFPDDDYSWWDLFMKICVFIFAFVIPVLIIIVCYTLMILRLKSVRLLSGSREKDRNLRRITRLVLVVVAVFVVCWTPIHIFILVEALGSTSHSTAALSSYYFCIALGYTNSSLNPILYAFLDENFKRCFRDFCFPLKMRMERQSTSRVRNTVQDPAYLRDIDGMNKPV
Outline: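 KOR-CHO membranes (human receptor, N-terminal tag), antagonist concentration curve preincubated 5 min, then 1 µM U50,488 plus 0.1 nM 35S-GTPγS added. Incubated 30°C, 80 min; filtration and scintillation counting. Vehicle 0.1% DMSO in assay buffer with 0.1% BSA. Normalized to agonist alone (100%) and vehicle (0%). One-site curve fit; N = 3 independent experiments in duplicate.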

[12] = target: T2, Opioid receptors; mu & delta; test: Antagonist activity at human mu-delta opioid receptor heterodimer expressed in CHO cell membranes assessed as inhibition of DAMGO-induced [35S]-GTPgammaS binding preincubated for 5 mins followed by DAMGO and [35S]-GTPgammaS addition measured after 80 mins; assay type: functional
Outline: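 MDOR-CHO membranes were preincubated 5 min with antagonist concentration curve, then 1 µM DAMGO and 0.1 nM 35S-GTPγS were added. Incubated 30°C, 80 min; filter harvest, scintillation counting. Normalized to agonist alone and vehicle. N = 3 independent experiments in duplicate.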

[13] = target: T2, Opioid receptors; mu & delta; test: as §2, with “fraction at 100 uM” for “fraction”; assay type: functional
Mus musculus = species on record: Mus musculus; test: Antinociceptive activity in CD1 mouse assessed as reduction in CYM51010-induced nociception at 10 nmol pretreated for 5 mins followed by CYM51010 injection measured up to 2 hrs by tail flick assay; assay type: functional, organism-based

Row | SMILES | Ki ([1]; cho) [nM] | Imax [2] [%] | Imax [3] [%] | KiH [4] [nM] | IC50H [5] [nM] | Ratio Ki (Homo sapiens [6]) | Ratio IC50 (Homo sapiens [7]) | IC50 ([8]; cho) [nM] | Ki (Mu-type opioid receptor [9]; cho) [nM] | IC50 (Mu-type opioid receptor [10]; cho) [nM] | other results
1 | NCCCC[C@H](NC(=O)CCCNC(=O)CNC(=O)[C@@H]1Cc2ccccc2CN1C(=O)[C@@H](N)Cc1ccc(O)cc1)C(=O)O | 250 | – | – | – | – | – | – | – | – | – | –
2 | N[C@@H](Cc1ccc(O)cc1)C(=O)N1Cc2ccccc2C[C@@H]1C(=O)NCC(=O)NCCC(=O)NCCCCCC(=O)N[C@H](CCCCNC(=O)CCCCCNC(=O)CNC(=O)[C@@H](Cc1cccc2ccccc12)NC(=O)[C@H](Cc1ccccc1)NC(=O)[C@@H]1CCCN1C(=O)[C@@H](N)Cc1ccc(O)cc1)C(=O)O | – | 41 | 15 | 8.1 | 20 | 35 | 5 | – | – | – | –
3 | N[C@@H](Cc1ccc(O)cc1)C(=O)N1Cc2ccccc2C[C@H]1C(=O)NCC(=O)NCCCC(=O)N[C@@H](CCCCNC(=O)CCNC(=O)CNC(=O)[C@@H](Cc1cccc2ccccc12)NC(=O)[C@H](Cc1ccccc1)NC(=O)[C@@H]1CCCN1C(=O)[C@@H](N)Cc1ccc(O)cc1)C(=O)O | 98 | – | – | – | – | – | – | 68 | > 1000 | > 1000 | –
4 | NC(=O)[C@@H](Cc1ccc2ccccc2c1)NC(=O)[C@H](Cc1ccccc1)NC(=O)[C@@H]1CCCN1C(=O)[C@@H](N)Cc1ccc(O)cc1 (H-YPF[d2Nal]-NH2) | – | – | – | – | > 1000 | – | – | – | – | – | inhibition [11]: inactive; Ki (Mu-type opioid receptor [9]): > 1000 nM; IC50 (Mu-type opioid receptor [10]): > 1000 nM; IC50 [12]: >= 3333 nM; Imax [13]: 0.43%
5 | N[C@@H](Cc1ccc(O)cc1)C(=O)N1Cc2ccccc2C[C@H]1C(=O)NCC(=O)NCC(=O)N[C@@H](CCCCNC(=O)CNC(=O)[C@@H](Cc1cccc2ccccc12)NC(=O)[C@H](Cc1ccccc1)NC(=O)[C@@H]1CCCN1C(=O)[C@@H](N)Cc1ccc(O)cc1)C(=O)O | 270 | – | – | – | – | – | – | 58 | > 1000 | > 1000 | –
6 | N[C@@H](Cc1ccc(O)cc1)C(=O)N1Cc2ccccc2C[C@H]1C(=O)NCC(=O)NCC(=O)NCCCCCC(=O)NCCC(=O)N[C@@H](CCCCNC(=O)CCNC(=O)CCCCCNC(=O)CCNC(=O)CNC(=O)[C@@H](Cc1cccc2ccccc12)NC(=O)[C@H](Cc1ccccc1)NC(=O)[C@@H]1CCCN1C(=O)[C@@H](N)Cc1ccc(O)cc1)C(=O)O | 230 | – | – | – | – | – | – | 94 | > 1000 | > 1000 | –
7 | N[C@@H](Cc1ccc(O)cc1)C(=O)N1Cc2ccccc2CC1C(=O)O (stereo partly specified) (H-Tyr-[ξTic]-OH) | – | 44 | – | – | 250 | – | – | – | – | – | Activity (Mus musculus): inactive; IC50 [8]: 100 nM; inhibition [11]: inactive; Ki [1]: 230 nM; IC50 [12]: 36.9 nM
8 | N[C@@H](Cc1ccc(O)cc1)C(=O)N1Cc2ccccc2C[C@H]1C(=O)NCC(=O)NCCC(=O)NCCCCCC(=O)N[C@@H](CCCCNC(=O)CCCCCNC(=O)CNC(=O)[C@@H](Cc1cccc2ccccc12)NC(=O)[C@H](Cc1ccccc1)NC(=O)[C@@H]1CCCN1C(=O)[C@@H](N)Cc1ccc(O)cc1)C(=O)O | 290 | – | – | – | – | – | – | 100 | > 1000 | > 1000 | –
9 | NCCCC[C@@H](NC(=O)CCCNC(=O)CNC(=O)[C@H]1Cc2ccccc2CN1C(=O)[C@@H](N)Cc1ccc(O)cc1)C(=O)O | – | 28 | – | – | 170 | – | – | – | – | – | –
10 | N[C@@H](Cc1ccc(O)cc1)C(=O)N1Cc2ccccc2C[C@@H]1C(=O)NCC(=O)NCCCCC(=O)N[C@H](CCCCNC(=O)CNC(=O)[C@@H](Cc1cccc2ccccc12)NC(=O)[C@H](Cc1ccccc1)NC(=O)[C@@H]1CCCN1C(=O)[C@@H](N)Cc1ccc(O)cc1)C(=O)O | – | 39 | 12 | 2 | 2.1 | 58 | 28 | – | – | – | –
11 | N[C@@H](Cc1ccc(O)cc1)C(=O)N1Cc2ccccc2C[C@@H]1C(=O)NCC(=O)NCCCC(=O)N[C@H](CCCCNC(=O)CCNC(=O)CNC(=O)[C@@H](Cc1cccc2ccccc12)NC(=O)[C@H](Cc1ccccc1)NC(=O)[C@@H]1CCCN1C(=O)[C@@H](N)Cc1ccc(O)cc1)C(=O)O | – | 43 | 9 | 1.3 | 1.6 | 78 | 43 | – | – | – | –
12 | N[C@@H](Cc1ccc(O)cc1)C(=O)N1Cc2ccccc2C[C@H]1C(=O)NCC(=O)NCCCCC(=O)N[C@@H](CCCCNC(=O)CNC(=O)[C@@H](Cc1cccc2ccccc12)NC(=O)[C@H](Cc1ccccc1)NC(=O)[C@@H]1CCCN1C(=O)[C@@H](N)Cc1ccc(O)cc1)C(=O)O | 120 | – | – | – | – | – | – | 58 | > 1000 | > 1000 | –
13 | N[C@@H](Cc1ccc(O)cc1)C(=O)N1Cc2ccccc2C[C@@H]1C(=O)NCC(=O)NCC(=O)NCCCCCC(=O)NCCC(=O)N[C@H](CCCCNC(=O)CCNC(=O)CCCCCNC(=O)CCNC(=O)CNC(=O)[C@@H](Cc1cccc2ccccc12)NC(=O)[C@H](Cc1ccccc1)NC(=O)[C@@H]1CCCN1C(=O)[C@@H](N)Cc1ccc(O)cc1)C(=O)O | – | 37 | 12 | 16 | 48 | 15 | 2 | – | – | – | –
14 | N[C@@H](Cc1ccc(O)cc1)C(=O)N1Cc2ccccc2C[C@@H]1C(=O)NCC(=O)NCC(=O)N[C@H](CCCCNC(=O)CNC(=O)[C@@H](Cc1cccc2ccccc12)NC(=O)[C@H](Cc1ccccc1)NC(=O)[C@@H]1CCCN1C(=O)[C@@H](N)Cc1ccc(O)cc1)C(=O)O | – | 43 | 12 | 2.5 | 3.4 | 110 | 17 | – | – | – | –

From ChEMBL document CHEMBL4138315, “Synthesis and Evaluation of a Novel Bivalent Selective Antagonist for the Mu-Delta Opioid Receptor Heterodimer that Reduces Morphine Withdrawal in Mice” (J Med Chem, 2018)
